# The list is not random: actives were taken first. Their share in the collection is about 1.5%.
# PKA-R1A act: activators of PKA-R1A complex; P00514+P68181; actives 0.083% (n = 340,000); activation, % at 11.4 µM; PKA-R1A dissociation, Cy5-IP20 fluorescence polarization; scaled: DMSO 0%, 113 µM cGMP 100%;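 active = percent activation above the mean of all tested compounds plus 3 SD, cut at about 19% in these data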;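 note: higher means more PKAc released from R1A so a rise in polarization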
# SIRT5 block: inhibitors of human sirtuin-5 desuccinylase. Q9NXA8. AID 652115. inhibition, % at 15 µM. Purified SirT5, succinyl-peptide AMC, trypsin-coupled fluorescence. actives 1.1% (n = 330,000); in the data active = inhibition above about 15%
# S100A4 inh HTS: S100A4-myosin IIA interaction inhibition; P26447; S100A4/TAMRA-MyoIIA peptide fluorescence polarization; inhibition, % at 10.7 µM; actives 0.14% (n = 360,000); AID 652163;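 active = mean inhibition of at least 70% across replicates, with every replicate also reaching that level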
# Target sequence (P26447 whole entry, looked up): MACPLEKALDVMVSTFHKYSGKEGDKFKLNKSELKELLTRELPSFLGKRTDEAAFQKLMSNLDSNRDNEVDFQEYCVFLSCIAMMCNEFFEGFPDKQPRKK
#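 Assay system: human S100A4 monomer with TAMRA-labelled myosin IIA peptide / Buffer or medium: Calcium-containing HEPES buffer, pH 7.2 / Reagent: TAMRA-labelled myosin IIA heavy-chain peptide probe, 5 nM / Compound: one dose per compound / Timing: polarization read 5 min after assay mix addition, stable 5–60 min / Benchmarks: neutral control DMSO, positive control TFP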
# PKA-R2B activ: activates the human PKA-R2B holoenzyme complex | PKA-R2B holoenzyme dissociation, Cy5-IP20 fluorescence polarization; R2B truncated from residue 108, S112A mutant; 0% DMSO only, 100% 113 µM cGMP | activation, % at 11.4 µM | AID 504700 | actives 0.079% (n = 340,000);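 active = activation above a cutoff set at the mean over all compounds plus 3 SD, cut at about 18% in these data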;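 note: higher means more holoenzyme dissociation and a rise in polarization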
# Target sequence (P31323 whole entry, looked up, other chains not shown, the tested form may be a part): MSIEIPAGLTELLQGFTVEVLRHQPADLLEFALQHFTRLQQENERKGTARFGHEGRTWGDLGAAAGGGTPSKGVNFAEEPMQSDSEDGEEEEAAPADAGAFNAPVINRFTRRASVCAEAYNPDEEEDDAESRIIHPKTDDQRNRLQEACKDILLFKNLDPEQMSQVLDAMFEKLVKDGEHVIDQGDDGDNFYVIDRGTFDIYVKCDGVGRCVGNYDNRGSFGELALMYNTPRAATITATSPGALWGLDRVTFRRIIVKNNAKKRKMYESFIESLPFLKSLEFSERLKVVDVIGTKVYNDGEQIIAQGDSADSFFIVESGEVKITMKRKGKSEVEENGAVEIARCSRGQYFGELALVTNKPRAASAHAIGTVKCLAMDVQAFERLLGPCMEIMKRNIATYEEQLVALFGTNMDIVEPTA
# CRFR2-BP antag: blocks CRF-induced signaling of the CRF-BP/CRF-R2 complex; HEK293 CRF-R2/CRF-BP, CRF-induced calcium fluorescence; inhibition, % at 11.8 µM; actives 0.59% (n = 350,000); AID 588475;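 active = inhibition of the ligand-induced calcium signal above about 50% at the single tested concentration, limit read from the data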
# * = called active by the depositor; / = no result shown.
SMILES,PKA-R1A act,SIRT5 block,S100A4 inh HTS,PKA-R2B activ,CRFR2-BP antag
COc1ccccc1N1CCN(CC(=O)Nc2c(C)n[nH]c2C)CC1,2,/,/,3,68*
CC1(C)CC(=O)C2=C(C1)Nc1ccccc1[S@]2=O,2,16*,2,4,11
C[C@@H]1CCCCO[C@@H](CN(C)CC2CCCCC2)[C@H](C)CN([C@@H](C)CO)C(=O)c2cc(NC(=O)Cc3ccccc3)ccc2O1,/,-1,15,/,/
O=C(CN1C(=O)COc2ccccc21)NNC(=O)Nc1ccccc1F,-5,26*,-1,10,6
CO[C@@H]1CN(C)C(=O)c2cc(NC(=O)c3cnccn3)ccc2OC[C@H](C)N(CCc2ccccc2)C[C@@H]1C,/,/,18,/,/
OCCN1CCN(C(=S)Nc2ccc(Oc3ccccc3)cc2)CC1,-1,-2,-3,7,-6
CCC(=O)c1ccccc1OCCN1C(=O)NC(C)(C)C1=O,-1,-1,5,5,-5
CC(C)OCC(O)CN1CCC(Cc2ccccc2)CC1 (stereo not drawn),0,1,2,2,-3
COCCNC(=O)C[C@H]1CC[C@@H](NS(=O)(=O)c2ccc(C)cc2)[C@H](CO)O1,/,4,5,/,/
COc1ccc(-c2nn(-c3ccccc3)cc2/C=C2/SC(=S)N(CCC(=O)O)C2=O)c(C)c1,1,8,-2,3,52*
COc1ccc(S(=O)(=O)Nc2cccc3c2O[C@@H](CN(C)S(=O)(=O)c2cccs2)[C@H](C)CN([C@@H](C)CO)C3=O)cc1,/,-4,-6,/,/
CC(=O)Nc1ccc(Nc2nc3ccccc3nc2NS(=O)(=O)c2ccc(Cl)c([N+](=O)[O-])c2)cc1,2,9,-3,-8,65*
C[C@@H]1CN([C@@H](C)CO)S(=O)(=O)c2ccc(C#Cc3ccc(F)cc3)cc2O[C@@H]1CN(C)C(=O)NC1CCCCC1,/,16*,15,/,/
O=S(=O)(c1ccc(F)cc1)N1CCCCN2[C@H](C1)[C@@H](c1ccc(-c3ccccc3F)cc1)[C@@H]2CO,/,14,4,/,/
C[C@H]1CN([C@@H](C)CO)C(=O)c2c(c3ccccc3n2C)-c2ccccc2CO[C@H]1CN(C)S(=O)(=O)c1ccccc1,/,1,14,/,/
CC=Cc1ccc2n(c1=O)C[C@@H]1[C@@H](CO)[C@H](C(=O)NCC3CC3)[C@H]2N1CCC (mixture of isomers),/,-2,6,/,/
Cc1cc(C)n(CC(=O)c2cccc(N)c2)n1,4,20*,-6,-16,-20
C=CCn1c(SCC(=O)Nc2c(C)cccc2C)nnc1-c1ccncc1,-18,/,/,-5,52*
CSc1ccc(CCNC(=O)c2ccc(CS(=O)Cc3ccc(Cl)cc3)o2)cc1 (stereo not drawn),12,-2,-5,2,80*
CC(C)CC#Cc1ccc2c(c1)O[C@H](CN(C)C(=O)NC1CCCC1)[C@H](C)CN([C@@H](C)CO)S2(=O)=O,/,4,-6,/,/
Cc1noc(C)c1NC(=O)Nc1ccc2c(c1)C(=O)N([C@H](C)CO)C[C@@H](C)[C@@H](CN(C)Cc1ccc(C(=O)Nc3ccccc3N)cc1)O2,/,19*,7,/,/
COc1ccc(CCNC(=O)c2cc(CC(C)C)on2)cc1OC,-6,15*,-2,-3,5
CN1/C(=C\C=C2/SC(=S)NC2=O)C(C)(C)c2ccccc21,2,-1,104*,-5,-144
Cn1cnc(S(=O)(=O)N[C@@H]2C=C[C@@H](CC(=O)NCC3CC3)O[C@H]2CO)c1,/,6,108*,/,/
COc1ccc(Nc2nc(OC)nc(N3CCOCC3)n2)cc1,-9,-3,0,-6,5
SMILES,PKA-R1A act,SIRT5 block,S100A4 inh HTS,PKA-R2B activ,CRFR2-BP antag
C[C@@H]1CN([C@@H](C)CO)C(=O)c2cc(NS(=O)(=O)c3cccs3)ccc2O[C@H]1CN(C)S(=O)(=O)c1cn(C)cn1,/,-1,12,/,/
CC(C)C#Cc1cnc2c(c1)C(=O)N([C@H](C)CO)C[C@H](C)[C@H](CN(C)C(=O)Nc1ccc(F)cc1)O2,/,3,78*,/,/
Cn1c(=O)cc(SCC(=O)N2CCN(C3CCCCC3)CC2)c2ccccc21,-3,17*,-1,-19,5
Cc1nc2ccccc2nc(C)c1=NOCc1ccccc1Cl,-8,-2,1,-5,51*
COc1ccc(CN2CCN(C(=O)c3cccc4ccccc34)CC2)c(OC)c1OC,-4,15*,1,4,11
CC(C)CC#Cc1ccc2c(c1)O[C@@H](CN(C)Cc1ccccc1F)[C@@H](C)CN([C@@H](C)CO)S2(=O)=O,/,16*,30,/,/
COc1cccc(NC(=O)N2C[C@H](O)COC[C@H]3O[C@@H](CC(=O)NC4Cc5ccccc5C4)CC[C@@H]32)c1,/,1,-4,/,/
CCC(=O)Nc1ccc2c(c1)C(=O)N(C)[C@@H]1CC[C@@H](CC(=O)NCc3ccc(OC)cc3)O[C@@H]1CO2,/,1,22,/,/
COc1ccc(N=C2S/C(=C\c3ccc(N4CCOCC4)o3)C(=O)N2CCc2c[nH]c3ccccc23)cc1,0,/,/,4,/
C[C@H](CO)N1C[C@H](C)[C@H](CN(C)C(=O)Cc2ccccc2)Oc2ncc(C#Cc3ccccc3F)cc2C1=O,/,-1,2,/,/
N#Cc1ccc(C(=O)NCCCSc2ccccc2)cc1,-6,-4,-3,2,9
CN(C)C(=O)[C@@H]1[C@@H](CO)[C@@H]2Cn3c(ccc(-c4cccnc4)c3=O)[C@@H]2N1Cc1ccccc1F,/,9,5,/,/
C[C@@H]1CN([C@H](C)CO)C(=O)c2cc(NC(=O)CCN3CCOCC3)ccc2O[C@@H]1CN(C)Cc1ccc(C(=O)Nc2ccccc2N)cc1,/,3,1,/,/
C[C@H]1CN([C@@H](C)CO)S(=O)(=O)c2ccc(-c3cncnc3)cc2O[C@H]1CN(C)C(=O)c1ccc2c(c1)OCO2,/,2,-6,/,/
O=C(OCc1ccc2c(c1)OCO2)c1ccc(S(=O)(=O)N2CCCC2)cc1,7,/,/,-9,114*
CCS(=O)(=O)C1=NN2C(=N)/C(=C\c3ccc(OCCOc4cccc(OC)c4)c(OC)c3)C(=O)N=C2S1,-4,18*,3,6,53*
Cc1cccc(S(=O)(=O)N[C@@H]2CC[C@@H](CCNC(=O)CCN3CCCCC3)O[C@H]2CO)c1,/,1,5,/,/
O=C(COC(=O)CNC(=O)c1ccccc1)NC(=O)NC1CCCCC1,1,23*,-3,-5,5
CC1(C)OC(=O)C(=Cc2ccc(-c3ccc(S(N)(=O)=O)cc3)o2)C(=O)O1,-7,3,1,-4,81*
CCCCCCCCN1C(=O)[C@H](CC(=O)NCCC(C)C)C[C@@]2(C(=O)OCC)CCCC=C12,/,21*,11,/,/
CCC/C(O)=C1\C(=O)CC(c2ccccc2)CC1=NCCc1c(C)[nH]c2ccccc12 (stereo not drawn),-10,-1,0,-10,7
C[C@@H]1CN([C@@H](C)CO)C(=O)c2cc(NC(=O)Nc3ccc(F)cc3)ccc2O[C@@H](C)CCCCO[C@@H]1CN(C)C(=O)CCCN(C)C,/,-2,10,/,/

# Screening data from PubChem BioAssay.
